Test results from ChEMBL document CHEMBL1667771, “The discovery of furo[2,3-c]pyridine-based indanone oximes as potent and selective B-Raf inhibitors” (Bioorg Med Chem Lett, 2011).

Key:
[1] = biological target: T1, Serine/threonine-protein kinase B-raf (Homo sapiens, UniProt P15056, V600E); assay: Inhibition of B-Raf V600E mutant
[2] = biological target: T1, Serine/threonine-protein kinase B-raf; assay: Inhibition of B-Raf V600E mutant assessed as inhibition of phosphorylated ERK production by cell based assay
How it was run: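 Cell-based readout of phospho-ERK production. The IC50 is the average of three experiments.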

Caco-2 = assay: Permeability ratio of the compound across human Caco2 cells; assay type: ADME, cell-based
[3] = Permeability of the compound across human Caco2 cells; assay type: ADME, cell-based; conditions: caco-2, read-out: permeability
How it was run: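 Caco-2 permeability is reported as a class: low (<2 × 10^-6 cm/s), medium (2–8 × 10^-6 cm/s), high (>8 × 10^-6 cm/s).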

Cytochrome P450 1A2 = biological target: T2, Cytochrome P450 1A2 (Homo sapiens, UniProt P05177); assay: Inhibition of CYP1A2; assay type: ADME
T2 sequence (P05177 whole entry): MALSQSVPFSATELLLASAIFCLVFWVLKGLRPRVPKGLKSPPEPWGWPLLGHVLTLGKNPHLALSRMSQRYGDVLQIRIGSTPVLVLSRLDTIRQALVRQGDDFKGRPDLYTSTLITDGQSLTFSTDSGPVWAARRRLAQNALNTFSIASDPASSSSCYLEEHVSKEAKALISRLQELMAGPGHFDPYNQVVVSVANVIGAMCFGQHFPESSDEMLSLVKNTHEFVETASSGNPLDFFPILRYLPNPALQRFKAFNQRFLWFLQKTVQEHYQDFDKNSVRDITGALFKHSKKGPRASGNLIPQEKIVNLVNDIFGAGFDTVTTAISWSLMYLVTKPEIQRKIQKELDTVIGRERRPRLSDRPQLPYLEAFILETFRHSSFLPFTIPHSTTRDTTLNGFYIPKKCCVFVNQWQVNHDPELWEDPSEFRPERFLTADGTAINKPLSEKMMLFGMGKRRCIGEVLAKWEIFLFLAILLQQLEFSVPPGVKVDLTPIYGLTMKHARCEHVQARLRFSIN

Cytochrome P450 2C19 = Cytochrome P450 2C19 (Homo sapiens, UniProt P33261); assay: Inhibition of CYP2C19; assay type: ADME
Cytochrome P450 2C19, sequence (P33261 whole entry): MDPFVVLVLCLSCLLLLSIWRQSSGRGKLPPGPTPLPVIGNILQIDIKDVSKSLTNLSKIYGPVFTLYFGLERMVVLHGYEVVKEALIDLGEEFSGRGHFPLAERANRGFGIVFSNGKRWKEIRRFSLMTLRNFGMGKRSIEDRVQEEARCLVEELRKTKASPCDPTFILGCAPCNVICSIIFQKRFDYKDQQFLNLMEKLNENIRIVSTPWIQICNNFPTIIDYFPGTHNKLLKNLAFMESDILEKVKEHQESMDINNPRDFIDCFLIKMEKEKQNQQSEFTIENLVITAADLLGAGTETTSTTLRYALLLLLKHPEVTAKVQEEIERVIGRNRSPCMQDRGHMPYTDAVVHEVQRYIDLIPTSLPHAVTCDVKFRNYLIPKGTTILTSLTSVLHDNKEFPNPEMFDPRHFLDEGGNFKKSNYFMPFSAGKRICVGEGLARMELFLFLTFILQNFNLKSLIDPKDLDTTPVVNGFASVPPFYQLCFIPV

Cytochrome P450 3A4 = Cytochrome P450 3A4 (Homo sapiens, UniProt P08684); assay: Inhibition of CYP3A4; assay type: ADME
Cytochrome P450 3A4, sequence (P08684 whole entry): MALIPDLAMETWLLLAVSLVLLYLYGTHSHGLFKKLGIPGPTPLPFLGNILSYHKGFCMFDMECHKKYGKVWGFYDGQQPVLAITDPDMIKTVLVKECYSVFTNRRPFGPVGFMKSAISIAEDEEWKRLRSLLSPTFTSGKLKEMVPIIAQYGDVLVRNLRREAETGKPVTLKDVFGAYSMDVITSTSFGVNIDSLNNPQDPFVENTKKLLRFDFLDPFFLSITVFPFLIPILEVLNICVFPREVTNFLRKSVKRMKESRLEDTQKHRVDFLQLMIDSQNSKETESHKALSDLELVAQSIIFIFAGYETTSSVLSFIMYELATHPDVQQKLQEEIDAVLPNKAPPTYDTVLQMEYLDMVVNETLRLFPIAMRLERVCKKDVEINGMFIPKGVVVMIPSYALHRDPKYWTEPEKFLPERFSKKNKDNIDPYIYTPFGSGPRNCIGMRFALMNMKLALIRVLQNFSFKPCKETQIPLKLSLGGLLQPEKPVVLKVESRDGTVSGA

[4] = Aqueous solubility of the compound at pH 6.5; assay type: physicochemical

T1 sequence (P15056 2-766 V600E limits assumed): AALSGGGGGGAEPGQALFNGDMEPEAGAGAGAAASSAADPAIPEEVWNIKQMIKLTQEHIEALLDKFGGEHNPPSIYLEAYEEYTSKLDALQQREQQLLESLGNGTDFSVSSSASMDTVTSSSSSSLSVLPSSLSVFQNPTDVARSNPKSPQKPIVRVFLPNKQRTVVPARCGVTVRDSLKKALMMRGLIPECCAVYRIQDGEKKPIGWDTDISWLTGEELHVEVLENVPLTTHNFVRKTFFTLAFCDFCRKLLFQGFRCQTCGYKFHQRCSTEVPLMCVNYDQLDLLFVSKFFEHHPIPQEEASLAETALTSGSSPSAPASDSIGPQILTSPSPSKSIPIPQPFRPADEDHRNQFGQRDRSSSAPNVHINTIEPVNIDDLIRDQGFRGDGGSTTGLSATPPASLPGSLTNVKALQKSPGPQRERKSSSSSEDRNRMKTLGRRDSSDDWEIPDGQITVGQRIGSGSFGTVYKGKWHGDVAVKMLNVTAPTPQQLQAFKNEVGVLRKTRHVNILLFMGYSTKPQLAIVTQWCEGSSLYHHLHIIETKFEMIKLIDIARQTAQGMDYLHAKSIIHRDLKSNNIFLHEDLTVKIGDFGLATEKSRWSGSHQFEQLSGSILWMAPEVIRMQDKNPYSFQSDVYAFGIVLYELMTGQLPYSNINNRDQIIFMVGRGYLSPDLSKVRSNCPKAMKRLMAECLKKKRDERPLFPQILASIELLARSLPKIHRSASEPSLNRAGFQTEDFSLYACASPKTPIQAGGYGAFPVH

SMILES	IC50 [1] [nM]	IC50 [2] [nM]	other results
CN(C)C(=O)c1sc2cnccc2c1Nc1ccc2c(c1)CC/C2=N/O	40	5800	–
Cc1nc2cnccn2c1Nc1ccc(Cl)cc1	1200	–	–
Cc1ccc(-c2oc3cnccc3c2Nc2ccc3c(c2)CC/C3=N\O)cc1	3	2000	–
O/N=C1/CCc2cc(Nc3c(-c4ccco4)nc4cnccn34)ccc21	4	1400	–
O/N=C1/CCc2cc(Nc3csc4cnccc34)ccc21	32	7300	–
CN(C)CCNC(=O)c1sc2cnccc2c1Nc1ccc2c(c1)CC/C2=N/O	52	8200	–
NCc1ccc(Nc2c(-c3ccccc3)nc3cnccn23)cc1	1400	–	–
O/N=C1/CCc2cc(Nc3c(-c4ccccc4)nc4cnccn34)ccc21	35	19000	–
O/N=C1/CCc2cc(Nc3c(-c4cccnc4)oc4cnccc34)ccc21	< 2	960	–
O/N=C1\CCc2cc(Nc3c(-c4ncccn4)oc4cnccc34)ccc21	0.2	5	Ratio (Caco-2): 0.9; Papp [3]: > 8 ×10⁻⁶ cm/s
Cc1cc(-c2oc3cnccc3c2Nc2ccc3c(c2)CC/C3=N\O)no1	< 2	365	–
CCOC(=O)c1nc2cnccn2c1Nc1ccc2c(c1)CC/C2=N\O	16	3100	–
CCOC(=O)c1oc2cnccc2c1Nc1ccc2c(c1)CC/C2=N/O	< 2	30	IC50 (Cytochrome P450 1A2): > 25000 nM; IC50 (Cytochrome P450 2C19): 1180 nM; IC50 (Cytochrome P450 3A4): 8300 nM
CCCC(=O)c1sc2cnccc2c1Nc1ccc2c(c1)CC/C2=N/O	< 2	140	–
O/N=C1/CCc2cc(Nc3c(-c4ccccc4)sc4cnccc34)ccc21	3	1500	–
Clc1ccc(Nc2c(-c3ccccc3)nc3cnccn23)cc1	570	76000	–
Oc1cc(-c2nc(-c3ccccc3)[nH]c2-c2ccncc2)ccc1Cl	10	–	–
O/N=C1/CCc2cc(Nc3c(-c4cccnc4)sc4cnccc34)ccc21	3	170	–
O/N=C1\CCc2cc(Nc3c(-c4ccccn4)oc4cnccc34)ccc21	< 2	150	–
CN(C)C(=O)c1oc2cnccc2c1Nc1ccc2c(c1)CC/C2=N\O	5	340	–
O/N=C1/CCc2cc(Nc3c(-c4cccnc4)nc4cnccn34)ccc21	47	16000	–
CN(C)CCNC(=O)c1oc2cnccc2c1Nc1ccc2c(c1)CC/C2=N\O	2	40	Ratio (Caco-2): 0.9; solubility [4]: > 1000 µg/mL; Papp [3]: > 8 ×10⁻⁶ cm/s
CCOC(=O)c1sc2cnccc2c1Nc1ccc2c(c1)CC/C2=N/O	3	280	IC50 (Cytochrome P450 1A2): 616 nM; IC50 (Cytochrome P450 2C19): 129 nM; IC50 (Cytochrome P450 3A4): 50 nM
